MIN6 prolif = MIN6 beta-cell proliferation induction; MIN6 cells proliferation, ATPlite luminescence, 48 h; cells starved in 0.2% serum; 100% = growth in 10% serum; proliferation, % at 10 µM; 330,000 compounds, 0.29% hits; AID 2380;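 active means compounds whose signal lies at least 3.5 SD above the mean of all wells on their plate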;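 further: 0% = DMSO-treated cells in low-serum medium and 100% = 10% serum control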
MC4R ag barr = human MC4R agonism via beta-arrestin; U2OS MC4R beta-arrestin complementation, luminescence; percent of melanotan II response, DMSO zero; activation, % at 8.9 µM; 360,000 compounds, 0.98% hits;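 active means activation above a per-plate cutoff, the mean activation of sample wells on that plate plus 3 SD, cut at about 8% in these data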
ANO1 activ = activators or potentiators of mouse TMEM16A chloride channel. Q8BHY3. HEK293 TMEM16A/YFP-H148Q/I152L, iodide quench fluorescence; hits give low values. B-score at 10 µM. 340,000 compounds, 0.3% hits;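 active means fluorescence-ratio B-score plate-corrected deviation score at least 3 library SD below zero, with starting fluorescence score within 5 deviations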;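 further: channel opened by trigger with iodide after compound preincubation; score built on the fluorescence ratio of max minus min over baseline; more negative score means more quench and so TMEM16A activation or potentiation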
TMEM16A inh = inhibitors of mouse TMEM16A calcium-activated chloride channel. Q8BHY3. HEK293 TMEM16A/YFP iodide influx fluorescence, ionomycin. normalized B-score (activity score, 25-100; higher = stronger inhibition) at 10 µM. 310,000 compounds, 1.2% hits;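 active means ratio plate-corrected score three or more library SD toward inhibition, starting fluorescence score within five deviations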;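 further: score derived from kinetic fluorescence span divided by baseline fluorescence per well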
m5-HT2A agonist = agonists of mouse serotonin 5-HT2A receptor (HTR2A). activation, % at 7.6 µM. CHO-K1 mHTR2A beta-arrestin complementation, luminescence; percent of 30 µM serotonin response. AID 624169. 360,000 compounds, 0.66% hits;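 active means activation above a run cutoff, the mean activation of all tested compounds plus 3 SD, cut at about 14% in these data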;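 further: 0% = plate median of compound wells and 100% = 30 µM serotonin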
MC4R antag cAMP = human MC4R antagonism in cAMP assay; P32245; MC4R-expressing cells, MTII-stimulated cAMP, LANCE TR-FRET; inhibition, % at 6.5 µM; 360,000 compounds, 0.48% hits;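 active means inhibition above its plate's cutoff, the mean of tested wells on that plate plus 3 SD, cut at about 29% in these data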;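 further: 0% = Melanotan II alone and 100% = Melanotan II plus saturating MCL0020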
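System: U2OS-MC4R stable cell line; Technique: Eu-cAMP/anti-cAMP TR-FRET, emission 671 nm; Repeats: single well per compound; Also added: Melanotan II; Dosing: one concentration, 6.5 µM nominal; Schedule: 30-min compound, 1-h challenge, 1-h detection, room temperature.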
TMEM16A reconf = reconfirmed blocker of mouse TMEM16A calcium-activated chloride channel | shares compounds with TMEM16A inh | HEK293 TMEM16A/YFP-H148Q, iodide quench fluorescence; ionomycin added to raise cell calcium | inhibition, % at 10 µM | 2,300 compounds, 39% hits;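 active means mean duplicate percent inhibition, scaled so buffer wells are 0 and the reference blocker 100, over three buffer SD above buffer mean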
HEK293 Ca mobil = counter-screen for TMEM16A inhibitors: effect on calcium mobilization; TMEM16A/YFP HEK293, Fluo4 calcium mobilization; AID 652231; calcium response (% of ionomycin), % at 10 µM; shares compounds with TMEM16A inh; 2,300 compounds, 2% hits;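 active means duplicate-averaged calcium signal over 20% of the ionomycin maximum, relative to buffer baseline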;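 further: each well's signal is peak minus trough fluorescence divided by its pre-addition baseline; 0% = buffer wells and 100% = ionomycin wells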
Parental YFP cnt = parental YFP-HEK293 iodide quench counter-screen activity; YFP ratio F(max-min)/F0 at 10 µM; AID 652233; 2,300 tested, under 10 active; ionomycin; shares compounds with TMEM16A inh;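 active means yellow fluorescent protein signal ratio exceeding the buffer control mean by over 5 SD of those controls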;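 further: ratio is mean of duplicate wells from kinetic YFP trace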
ClC-1 rat inh = blocks the rat ClC-1 voltage-dependent chloride channel; ratio percent, % at 10 µM; shares compounds with TMEM16A inh; 2,300 tested, under 10 active; AID 652236; CHO ClC-1-YFP, iodide influx fluorescence quench; iodide control reads 0, buffer control 100;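 active means duplicate-mean ratio percent above the mean of iodide-only control wells, which defines zero, plus 5 of their SD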;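 further: higher percent means stronger block of ClC-1 iodide influx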
Target sequence (P35524 whole entry, looked up): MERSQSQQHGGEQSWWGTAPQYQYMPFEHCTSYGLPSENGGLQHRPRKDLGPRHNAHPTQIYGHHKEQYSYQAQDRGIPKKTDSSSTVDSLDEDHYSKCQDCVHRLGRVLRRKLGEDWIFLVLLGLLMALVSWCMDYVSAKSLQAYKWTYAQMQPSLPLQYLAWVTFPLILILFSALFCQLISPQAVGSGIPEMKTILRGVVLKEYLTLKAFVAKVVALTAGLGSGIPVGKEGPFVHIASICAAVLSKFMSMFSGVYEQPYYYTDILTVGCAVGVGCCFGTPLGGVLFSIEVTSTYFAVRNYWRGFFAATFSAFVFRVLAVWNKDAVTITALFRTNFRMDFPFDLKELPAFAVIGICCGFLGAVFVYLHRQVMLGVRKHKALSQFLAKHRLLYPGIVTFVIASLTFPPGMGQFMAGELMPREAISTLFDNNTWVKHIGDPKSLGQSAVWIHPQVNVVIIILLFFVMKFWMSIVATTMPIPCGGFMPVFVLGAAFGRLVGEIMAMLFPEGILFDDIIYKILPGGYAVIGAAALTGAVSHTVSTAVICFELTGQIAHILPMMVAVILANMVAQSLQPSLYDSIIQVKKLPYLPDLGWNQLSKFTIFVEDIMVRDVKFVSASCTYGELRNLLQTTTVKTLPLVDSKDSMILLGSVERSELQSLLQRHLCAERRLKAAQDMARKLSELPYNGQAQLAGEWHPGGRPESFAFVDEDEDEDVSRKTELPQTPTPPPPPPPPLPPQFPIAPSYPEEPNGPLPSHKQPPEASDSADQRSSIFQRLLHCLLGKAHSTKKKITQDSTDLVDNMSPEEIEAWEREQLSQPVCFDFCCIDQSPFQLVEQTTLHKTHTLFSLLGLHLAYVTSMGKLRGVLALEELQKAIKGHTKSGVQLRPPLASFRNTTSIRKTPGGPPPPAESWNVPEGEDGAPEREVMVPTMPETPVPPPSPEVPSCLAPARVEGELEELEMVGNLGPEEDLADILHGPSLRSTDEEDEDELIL
* hit, by the source's call. A selection: hits, their analogues and other compounds. The true share with any hit is near 3.4%.

How did Cc1cc(O)ccc1C1(c2ccc(O)cc2C)OC(=O)c2ccccc21 do in these assays?
MIN6 prolif: 0; MC4R ag barr: 0; ANO1 activ: inactive; TMEM16A inh: 25*; m5-HT2A agonist: -2; MC4R antag cAMP: -5; TMEM16A reconf: 43%*; HEK293 Ca mobil: inactive; Parental YFP cnt: -0.94; ClC-1 rat inh: -4

What do the screens show for `CCc1noc(C)c1C(=O)OCC(=O)NCc1ccccc1OC`?
MIN6 prolif: -2; MC4R ag barr: -2; ANO1 activ: inactive; m5-HT2A agonist: 3; MC4R antag cAMP: -6

Results for Cn1nccc1C(=O)NC1CCCc2c1cnn2-c1ccc(C(C)(C)C)cc1 (centres undefined) ?
MIN6 prolif: -7; MC4R ag barr: -2; ANO1 activ: inactive; TMEM16A inh: 25*; m5-HT2A agonist: 8; MC4R antag cAMP: 3; TMEM16A reconf: 28%*; HEK293 Ca mobil: inactive; Parental YFP cnt: -0.94; ClC-1 rat inh: -14

Results for CCc1ccc(OCCNC(=O)c2ccccc2SCc2ccc(F)cc2)cc1 ?
MIN6 prolif: -6; MC4R ag barr: -1; ANO1 activ: inactive; TMEM16A inh: inactive; m5-HT2A agonist: -4; MC4R antag cAMP: 2

Results for CC(C)c1ccc(C(=O)Nc2ccc(CN3CCOCC3)cc2)cc1 ?
MIN6 prolif: -4; MC4R ag barr: -1; ANO1 activ: inactive; TMEM16A inh: 100*; m5-HT2A agonist: 1; MC4R antag cAMP: 2; TMEM16A reconf: inactive; HEK293 Ca mobil: inactive; Parental YFP cnt: -1.1; ClC-1 rat inh: -14

Results for Cc1c(Cl)ccc2sc(N3CCN(C(=O)C4=COCCO4)CC3)nc12 ?
MIN6 prolif: -5; MC4R ag barr: -1; ANO1 activ: inactive; TMEM16A inh: 25*; m5-HT2A agonist: 13; MC4R antag cAMP: -2; TMEM16A reconf: 44%*; HEK293 Ca mobil: inactive; Parental YFP cnt: -0.97; ClC-1 rat inh: -12

Results for COc1ccc(C(=O)NC(=S)Nc2cccc(S(=O)(=O)N3CCOCC3)c2)cc1 ?
MIN6 prolif: -1; MC4R ag barr: 0; ANO1 activ: inactive; TMEM16A inh: 25*; m5-HT2A agonist: -1; MC4R antag cAMP: -18; TMEM16A reconf: inactive; HEK293 Ca mobil: inactive; Parental YFP cnt: -0.96; ClC-1 rat inh: -8

How did CCCC(=O)N1CCN(Cc2ccc3c(c2)OCO3)CC1 do in these assays?
MIN6 prolif: 0; MC4R ag barr: -1; ANO1 activ: inactive; TMEM16A inh: inactive; m5-HT2A agonist: 8; MC4R antag cAMP: -5

How did CN1CCN(C(=O)C[C@@H]2C[C@H]3c4cc(NC(=O)c5cccnc5)ccc4O[C@H]3[C@H](CO)O2)CC1 do in these assays?
MC4R ag barr: -2; m5-HT2A agonist: 9; MC4R antag cAMP: 0

How did Cc1ccc(-c2nnc(N3CCC(C)CC3)c3ccccc23)cc1 do in these assays?
MIN6 prolif: -7; MC4R ag barr: -5; ANO1 activ: inactive; TMEM16A inh: inactive; m5-HT2A agonist: -1; MC4R antag cAMP: 12

How did COc1ccc(Cl)cc1C(=O)CSc1nnnn1C1CCCCC1 do in these assays?
MIN6 prolif: -1; MC4R ag barr: 2; ANO1 activ: inactive; TMEM16A inh: 100*; m5-HT2A agonist: 4; MC4R antag cAMP: -6; TMEM16A reconf: inactive; HEK293 Ca mobil: inactive; Parental YFP cnt: -1.1; ClC-1 rat inh: -9

How did CCOc1ccc(S(=O)(=O)N2CCCCC2)c2ccccc12 do in these assays?
MIN6 prolif: -1; MC4R ag barr: -1; ANO1 activ: inactive; TMEM16A inh: 25*; m5-HT2A agonist: -5; MC4R antag cAMP: 3; TMEM16A reconf: inactive; HEK293 Ca mobil: inactive; Parental YFP cnt: -0.98; ClC-1 rat inh: -14

What do the screens show for `CC(C)(C)C(=O)Nc1c2c(nn1-c1ccc(F)cc1)CSC2`?
MIN6 prolif: -2; MC4R ag barr: -2; ANO1 activ: inactive; TMEM16A inh: inactive; m5-HT2A agonist: 0; MC4R antag cAMP: 2

Results for COc1ccc(C2CC(c3ccccc3)=NN2C(=O)COC(=O)c2cccc(O)c2)cc1 (centres undefined) ?
MIN6 prolif: -6; MC4R ag barr: 1; ANO1 activ: inactive; m5-HT2A agonist: -2; MC4R antag cAMP: 0

What do the screens show for `COc1ccccc1N(CC(=O)Nc1ccc(Br)cc1F)S(=O)(=O)c1cccs1`?
MIN6 prolif: -6; MC4R ag barr: -3; ANO1 activ: inactive; m5-HT2A agonist: -9; MC4R antag cAMP: 0

What do the screens show for `Cc1ccc(S(=O)(=O)NCC(c2ccco2)S(=O)(=O)c2ccccc2)cc1` (centres undefined)?
MIN6 prolif: 1; MC4R ag barr: -2; ANO1 activ: inactive; TMEM16A inh: 25*; m5-HT2A agonist: -6; MC4R antag cAMP: -1; TMEM16A reconf: inactive; HEK293 Ca mobil: inactive; Parental YFP cnt: -1.3; ClC-1 rat inh: -6

What do the screens show for `OC(COc1ccc2ccccc2c1Br)Cn1ccnc1` (centres undefined)?
MIN6 prolif: -2; MC4R ag barr: -1; ANO1 activ: inactive; TMEM16A inh: 25*; m5-HT2A agonist: -6; MC4R antag cAMP: 0; TMEM16A reconf: inactive; HEK293 Ca mobil: inactive; Parental YFP cnt: -1; ClC-1 rat inh: -1

What do the screens show for `CCC1CCCCN1C1Sc2ccc(C(=O)OC)cc2NC1=O` (centres undefined)?
MIN6 prolif: -3; MC4R ag barr: 2; ANO1 activ: inactive; TMEM16A inh: 25*; m5-HT2A agonist: 1; MC4R antag cAMP: 3; TMEM16A reconf: inactive; HEK293 Ca mobil: inactive; Parental YFP cnt: -1.2; ClC-1 rat inh: -9
